The source of these data is ChEMBL document CHEMBL1123704, “Synthesis of D-oxa tricyclic partial ergolines as dopamine agonists” (1987).

What all share (assay type): functional
Assay [1] concerns Rattus norvegicus. In words: Ability to lower the serum prolactin levels in comparison with that of pergolide was determined for the drug-treated rats at ip dose of 0.005 mg/kg. As to conditions: route intraperitoneal. An outline of the steps: (§1)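 Reserpinized male rats, test compound ip. Serum prolactin (ng/mL) was measured in control and treated groups, and the treated value was expressed as percent change from control. Means ± standard error for 10 rats, with significance versus control prolactin given as p.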

In assay [2] the test system is Rattus norvegicus. In words: Ability to induce contralateral rotational behavior in unilateral 6-hydroxydopamine nigrostriatal-lesioned rats and no. of turns was determined after 15 minutes of start at intraperitoneal dosage of 0.1 mg/kg. A digest of the protocol: (§2)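 Rats given unilateral 6-hydroxydopamine nigrostriatal lesions, then test compound ip. Contralateral rotation was scored as percent of rats turning and as turns in the first 15 min after turning began. Groups of 6–10 rats.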

In assay [3] the test system is Rattus norvegicus. Briefly: Ability to induce contralateral rotational behavior in unilateral 6-hydroxydopamine nigrostriatal-lesioned rats and percent of rats turning was determined at intraperitoneal dosage of 1.0 mg/kg. A digest of the protocol: as §2
Assay [4] concerns Rattus norvegicus. Briefly: Ability to lower the serum prolactin levels in comparison with that of pergolide expressed as percent inhibition change at ip dose of 0.005 mg/kg. As to conditions: route intraperitoneal. An outline of the steps:
as §1

Assay [5] concerns Rattus norvegicus. In words: Ability to lower the serum prolactin levels in comparison with that of pergolide was determined for the control rats at ip dose of 0.05 mg/kg. The settings on record: route intraperitoneal. A digest of the protocol:
as §1

Assay [6] concerns Rattus norvegicus. In words: Ability to lower the serum prolactin levels in comparison with that of pergolide was determined for the control rats at ip dose of 0.005 mg/kg. As to conditions: route intraperitoneal. An outline of the steps:
as §1

The subject of assay [7] is Rattus norvegicus. Briefly: Ability to induce contralateral rotational behavior in unilateral 6-hydroxydopamine nigrostriatal-lesioned rats and percent of rats turning was determined at intraperitoneal dosage of 0.1 mg/kg. A digest of the protocol: as §2
Assay [8] has as its system Rattus norvegicus. Briefly: Ability to lower the serum prolactin levels in comparison with that of pergolide expressed as percent inhibition change at ip dose of 0.05 mg/kg. As to conditions: route intraperitoneal. A digest of the protocol: as §1
Assay [9] has as its system Rattus norvegicus. Briefly: Ability to lower the serum prolactin levels in comparison with that of pergolide was determined for the drug-treated rats at ip dose of 0.05 mg/kg. As to conditions: route intraperitoneal. A digest of the protocol: as §1
The test system of assay [10] is Rattus norvegicus. In words: Ability to induce contralateral rotational behavior in unilateral 6-hydroxydopamine nigrostriatal-lesioned rats and no. of turns was determined after 15 minutes of start at intraperitoneal dosage of 1.0 mg/kg. A digest of the protocol: as §2
Assay [11] deals with Rattus norvegicus. In words: Ability to lower the serum prolactin levels in comparison with that of pergolide was determined for the control rats at ip dose of 0.01 mg/kg. The settings on record: route intraperitoneal. A digest of the protocol: as §1
The subject of assay [12] is Rattus norvegicus. Briefly: Ability to lower the serum prolactin levels in comparison with that of pergolide expressed as percent inhibition change at ip dose of 0.01 mg/kg. The settings on record: route intraperitoneal. A digest of the protocol: as §1
In assay [13] the test system is Rattus norvegicus. In words: Ability to lower the serum prolactin levels in comparison with that of pergolide was determined for the drug-treated rats at ip dose of 0.01 mg/kg. As to conditions: route intraperitoneal. An outline of the steps:
as §1

Assay [14] concerns Rattus norvegicus. In words: Ability to lower the serum prolactin levels in comparison with that of pergolide expressed as percent inhibition change at ip dose of 0.1 mg/kg. The settings on record: route intraperitoneal. A digest of the protocol: as §1
Assay [15] concerns Rattus norvegicus. Briefly: Ability to lower the serum prolactin levels in comparison with that of pergolide was determined for the control rats at ip dose of 0.1 mg/kg. As to conditions: route intraperitoneal. A digest of the protocol: as §1
Assay [16] deals with Rattus norvegicus. In words: Ability to lower the serum prolactin levels in comparison with that of pergolide expressed as percent inhibition change at ip dose of 0.5 mg/kg. As to conditions: route intraperitoneal. A digest of the protocol:
as §1

Assay [17] relates to Rattus norvegicus. In words: Ability to lower the serum prolactin levels in comparison with that of pergolide was determined for the drug-treated rats at ip dose of 0.1 mg/kg. The settings on record: route intraperitoneal. A digest of the protocol:
as §1

Assay [18] has as its system Rattus norvegicus. Briefly: Ability to lower the serum prolactin levels in comparison with that of pergolide was determined for the control rats at ip dose of 0.5 mg/kg. The settings on record: route intraperitoneal. An outline of the steps: as §1
For assay [19], the system named is Rattus norvegicus. In words: Ability to lower the serum prolactin levels in comparison with that of pergolide was determined for the drug-treated rats at ip dose of 0.5 mg/kg. As to conditions: route intraperitoneal. An outline of the steps:
as §1

Assay [20] relates to Rattus norvegicus. In words: Ability to lower the serum prolactin levels in comparison with that of pergolide was determined for the drug-treated rats at ip dose of 5.0 mg/kg. As to conditions: route intraperitoneal. A digest of the protocol: as §1
In assay [21] the test system is Rattus norvegicus. Briefly: Ability to lower the serum prolactin levels in comparison with that of pergolide expressed as percent inhibition change at ip dose of 5.0 mg/kg. The settings on record: route intraperitoneal. An outline of the steps:
as §1

Molecules are shown by their SMILES.

As for `CCCN1C[C@H](CSC)C[C@@H]2c3cccc4[nH]cc(c34)C[C@H]21` [PERGOLIDE], the results for the Prolactin treatment in the assay on Rattus norvegicus [1] and in the assay on Rattus norvegicus [9] were 3.5 ng/mL and 1.6 ng/mL, respectively. Moreover, the Turns with Rattus norvegicus [2] is listed as 81; in the assay on Rattus norvegicus [10], 93. In addition, the Of rats turning in the assay on Rattus norvegicus [3] came to 100%; with Rattus norvegicus [7], 83%. The Change is reported as -91% in the assay with Rattus norvegicus [4] and -95% in the assay on Rattus norvegicus [8]. For the same molecule, the Prolactin control is 30.4 ng/mL in the assay on Rattus norvegicus [5] and 37.7 ng/mL in the assay on Rattus norvegicus [6].

As to `CCCN1CCO[C@@H]2Cc3nc(N)ncc3C[C@H]21`, the Prolactin treatment in the assay on Rattus norvegicus [1] was 41.2 ng/mL; in the assay with Rattus norvegicus [13], 33.7 ng/mL; in the assay with Rattus norvegicus [9] it was 13.8 ng/mL. Moreover, the Rats turning in the assay with Rattus norvegicus [3] is 80%. Moreover, the Change was 1% in the assay on Rattus norvegicus [4], -31% in the assay with Rattus norvegicus [12] and -70% in the assay on Rattus norvegicus [8]. Further, the Prolactin control in the assay with Rattus norvegicus [5] was found to be 45.4 ng/mL; in the assay on Rattus norvegicus [6], 40.6 ng/mL; in the assay with Rattus norvegicus [11] it was 52 ng/mL. In the assay with Rattus norvegicus [10], this molecule displayed a Turns of 33.

In the case of `CCCN1CCO[C@@H]2Cc3nc(N)sc3C[C@H]21`, the Rats turning with Rattus norvegicus [3] is given as 80%. In addition, the Prolactin control with Rattus norvegicus [5] was 41.5 ng/mL; in the assay with Rattus norvegicus [11], 40.6 ng/mL. Further, the Change with Rattus norvegicus [12] was -20%; with Rattus norvegicus [8], -51%. Also, the Prolactin treatment stood at 48.9 ng/mL with Rattus norvegicus [13] and 20.2 ng/mL with Rattus norvegicus [9]. Besides, the Turns in the assay with Rattus norvegicus [10] is given as 95.

For `CCCN1CCO[C@@H]2Cc3n[nH]cc3C[C@H]21`, the Turns in the assay on Rattus norvegicus [2] was determined as 35; with Rattus norvegicus [10], 52. The Rats turning was 100% in the assay on Rattus norvegicus [3] and 60% in the assay on Rattus norvegicus [7]. Moreover, the Change is given as -35% in the assay on Rattus norvegicus [14], 7% in the assay with Rattus norvegicus [12], -41% in the assay with Rattus norvegicus [8] and -92% in the assay with Rattus norvegicus [16]. Also, the Prolactin control in the assay with Rattus norvegicus [5] worked out at 45.5 ng/mL; with Rattus norvegicus [11] it was 58 ng/mL; in the assay with Rattus norvegicus [15], 46.8 ng/mL; in the assay with Rattus norvegicus [18], 46.8 ng/mL. In addition, the Prolactin treatment in the assay on Rattus norvegicus [13] stood at 62 ng/mL; with Rattus norvegicus [9], 27 ng/mL; with Rattus norvegicus [17], 30.2 ng/mL; with Rattus norvegicus [19], 3.6 ng/mL.

As to `CCCN1CCC[C@@H]2Cc3n[nH]cc3C[C@H]21` [QUINPIROLE], the Turns/1st in the assay with Rattus norvegicus [2] came to 67; in the assay on Rattus norvegicus [10] it was 85. Moreover, the Of rats turning in the assay with Rattus norvegicus [3] came out at 100%; with Rattus norvegicus [7] it was 75%. Besides, the Prolactin treatment with Rattus norvegicus [20] is 2.7 ng/mL; in the assay on Rattus norvegicus [9], 12.3 ng/mL; with Rattus norvegicus [19], 7.7 ng/mL. The Change in the assay with Rattus norvegicus [8] was -61%; in the assay with Rattus norvegicus [16], -76%; in the assay on Rattus norvegicus [21], -91%.
